Reference: ChEMBL document CHEMBL4610117 (J Med Chem, 2020)
The source made the active and inactive calls. No cut-off for these calls is given here.

What was measured:
[1] = target: T1, Serine/threonine-protein kinase ATR (Homo sapiens, UniProt Q13535); test: Inhibition of 5'-TAMRA-labeled tracer 3',6'-bis(dimethylamino)-N-(4-{[2(1H-indol-4-yl)-6-(morpholin-4-yl)-pyrimidin-4-yl]amino}butyl)-3-oxo-3H-spiro[2-benzofuran-1,9'-xanthene]-5-carboxamide binding to recombinant human full-length N-terminal Flag-tagged ATR expressed in HEK293-6E cells co-expressing human full-length STREP-tagged ATRIP preincubated for 10 mins followed by tracer addition and measured after 30 mins by TR-FRET assay; assay type: cell-based
T1 sequence (Q13535 whole entry): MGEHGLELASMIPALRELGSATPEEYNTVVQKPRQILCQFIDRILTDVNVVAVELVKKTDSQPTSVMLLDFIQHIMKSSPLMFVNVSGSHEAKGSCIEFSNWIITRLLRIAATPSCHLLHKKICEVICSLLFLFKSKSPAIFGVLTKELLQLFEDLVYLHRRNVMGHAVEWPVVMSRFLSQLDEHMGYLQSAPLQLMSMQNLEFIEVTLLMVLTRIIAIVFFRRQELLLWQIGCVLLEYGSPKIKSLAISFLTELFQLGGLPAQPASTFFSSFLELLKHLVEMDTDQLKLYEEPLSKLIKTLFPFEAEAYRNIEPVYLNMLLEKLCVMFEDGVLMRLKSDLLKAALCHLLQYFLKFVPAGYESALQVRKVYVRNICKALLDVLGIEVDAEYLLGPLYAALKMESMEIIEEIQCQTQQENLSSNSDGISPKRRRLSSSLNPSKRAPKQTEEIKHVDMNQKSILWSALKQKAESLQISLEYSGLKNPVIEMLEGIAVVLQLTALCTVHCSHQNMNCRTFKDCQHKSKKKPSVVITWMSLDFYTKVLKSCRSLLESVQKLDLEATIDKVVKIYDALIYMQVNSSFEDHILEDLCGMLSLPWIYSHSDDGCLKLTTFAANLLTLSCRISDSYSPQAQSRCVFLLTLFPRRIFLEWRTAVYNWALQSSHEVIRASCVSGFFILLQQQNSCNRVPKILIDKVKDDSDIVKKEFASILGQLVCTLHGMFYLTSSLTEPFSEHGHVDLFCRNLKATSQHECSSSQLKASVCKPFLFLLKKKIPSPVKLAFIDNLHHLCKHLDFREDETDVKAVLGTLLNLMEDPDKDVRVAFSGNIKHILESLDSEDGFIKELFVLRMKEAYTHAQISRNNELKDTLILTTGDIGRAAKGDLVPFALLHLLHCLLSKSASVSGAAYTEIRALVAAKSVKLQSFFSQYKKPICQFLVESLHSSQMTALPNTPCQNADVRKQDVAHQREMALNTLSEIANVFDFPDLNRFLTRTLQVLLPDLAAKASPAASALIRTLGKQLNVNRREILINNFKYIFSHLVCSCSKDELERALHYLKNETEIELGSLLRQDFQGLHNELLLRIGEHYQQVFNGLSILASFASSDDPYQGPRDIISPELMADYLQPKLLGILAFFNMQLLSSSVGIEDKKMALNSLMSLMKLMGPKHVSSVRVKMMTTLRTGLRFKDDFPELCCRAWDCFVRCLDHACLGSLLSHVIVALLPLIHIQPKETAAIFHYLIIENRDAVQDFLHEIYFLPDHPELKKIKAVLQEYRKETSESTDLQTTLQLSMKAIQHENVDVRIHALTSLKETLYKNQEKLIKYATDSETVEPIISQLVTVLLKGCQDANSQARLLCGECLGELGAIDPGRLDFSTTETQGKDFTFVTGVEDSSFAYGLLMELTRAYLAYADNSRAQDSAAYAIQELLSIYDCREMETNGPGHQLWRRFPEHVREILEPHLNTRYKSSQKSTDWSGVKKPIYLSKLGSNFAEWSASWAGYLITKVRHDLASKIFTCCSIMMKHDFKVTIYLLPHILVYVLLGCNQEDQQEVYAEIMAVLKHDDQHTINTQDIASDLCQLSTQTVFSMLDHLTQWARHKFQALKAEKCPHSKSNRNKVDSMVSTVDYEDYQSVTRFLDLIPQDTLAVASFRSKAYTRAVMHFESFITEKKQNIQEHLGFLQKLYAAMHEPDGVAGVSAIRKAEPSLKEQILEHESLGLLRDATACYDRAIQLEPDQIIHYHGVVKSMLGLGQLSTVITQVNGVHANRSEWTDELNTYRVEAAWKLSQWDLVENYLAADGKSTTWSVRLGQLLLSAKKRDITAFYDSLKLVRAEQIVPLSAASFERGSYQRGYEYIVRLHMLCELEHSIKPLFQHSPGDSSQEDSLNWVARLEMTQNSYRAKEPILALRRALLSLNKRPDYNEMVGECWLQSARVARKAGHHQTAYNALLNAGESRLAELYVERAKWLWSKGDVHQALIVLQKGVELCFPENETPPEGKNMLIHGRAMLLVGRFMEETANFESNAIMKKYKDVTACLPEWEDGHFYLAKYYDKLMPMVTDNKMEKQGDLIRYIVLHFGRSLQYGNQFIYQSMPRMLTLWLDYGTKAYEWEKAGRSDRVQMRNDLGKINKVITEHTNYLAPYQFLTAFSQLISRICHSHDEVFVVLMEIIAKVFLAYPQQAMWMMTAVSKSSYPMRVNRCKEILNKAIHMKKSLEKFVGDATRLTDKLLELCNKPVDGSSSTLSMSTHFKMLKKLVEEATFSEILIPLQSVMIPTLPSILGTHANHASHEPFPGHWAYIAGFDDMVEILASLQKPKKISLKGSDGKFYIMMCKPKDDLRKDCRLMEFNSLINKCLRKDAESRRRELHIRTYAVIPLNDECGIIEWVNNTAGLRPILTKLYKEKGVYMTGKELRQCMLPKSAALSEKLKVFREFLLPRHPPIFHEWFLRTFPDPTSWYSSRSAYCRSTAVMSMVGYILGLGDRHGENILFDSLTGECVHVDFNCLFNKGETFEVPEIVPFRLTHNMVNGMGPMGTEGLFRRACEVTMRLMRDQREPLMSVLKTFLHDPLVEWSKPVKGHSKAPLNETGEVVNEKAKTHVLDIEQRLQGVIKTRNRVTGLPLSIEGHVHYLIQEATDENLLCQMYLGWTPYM

[2] = Lipophilicity, log D of the compound in pH 7.5 MeCN/H2O solution by reversed-phase HPLC analysis
[3] = target: T1, Serine/threonine-protein kinase ATR; test: Inhibition of ATR in human HT-29 cells assessed as reduction in histone H2AX phosphorylation measured after 30 mins by immunofluorescence cytometric assay; assay type: cell-based
Outline: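 HT-29 cells were seeded at 12000/point in DMEM/Ham's F12 with 2 mM L-glutamine and 10% FCS and grown 24 h at 37 °C. Compound (1 nM–10 μM final) was added with hydroxyurea (2.5 mM final) for 30 min at 37 °C.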

[4] = Apparent permeability across apical to basolateral side in human Caco2 cells at 2 uM measured after 2 hrs by LC-MS/MS analysis; settings: Caco-2
[5] = Efflux ratio of apparent permeability across basolateral to apical side over apical to basolateral side in human Caco2 cells at 2 uM; settings: Caco-2
[6] = Clearance in Han-Wistar rat hepatocytes at 1 uM measured after 2 to 90 mins by LC-MS/MS analysis; assay type: ADME, cell-based, Hepatocyte
[7] = Clearance in rat liver microsomes at 1 uM measured after 2 to 60 mins in presence of NADP by LC-MS/MS analysis; assay type: ADME, Microsome
[8] = Clearance in Wistar rat at 0.3 to 0.5 mg/kg, iv administered as bolus dose by LC-MS/MS analysis; assay type: ADME, organism-based; settings: in vivo
[9] = Volume of distribution at steady state in Wistar rat at 0.3 to 0.5 mg/kg, iv administered as bolus dose by LC-MS/MS analysis; assay type: ADME, organism-based; settings: in vivo, read-out: Vdss
[10] = Apparent half life in Wistar rat at 0.3 to 0.5 mg/kg, iv administered as bolus dose by LC-MS/MS analysis; assay type: ADME, organism-based; settings: in vivo, read-out: t1/2(app) (converted)
[11] = Oral bioavailability in Wistar rat at 0.6 to 1 mg/kg by LC-MS/MS analysis; assay type: ADME, organism-based; settings: in vivo
[12] = target: Voltage-gated inwardly rectifying potassium channel KCNH2 (Homo sapiens, UniProt Q12809); test: Inhibition of recombinant human ERG stably expressed in HEK293 cells at -80 mV by whole cell voltage clamp method
Sequence of Voltage-gated inwardly rectifying potassium channel KCNH2 (Q12809 whole entry): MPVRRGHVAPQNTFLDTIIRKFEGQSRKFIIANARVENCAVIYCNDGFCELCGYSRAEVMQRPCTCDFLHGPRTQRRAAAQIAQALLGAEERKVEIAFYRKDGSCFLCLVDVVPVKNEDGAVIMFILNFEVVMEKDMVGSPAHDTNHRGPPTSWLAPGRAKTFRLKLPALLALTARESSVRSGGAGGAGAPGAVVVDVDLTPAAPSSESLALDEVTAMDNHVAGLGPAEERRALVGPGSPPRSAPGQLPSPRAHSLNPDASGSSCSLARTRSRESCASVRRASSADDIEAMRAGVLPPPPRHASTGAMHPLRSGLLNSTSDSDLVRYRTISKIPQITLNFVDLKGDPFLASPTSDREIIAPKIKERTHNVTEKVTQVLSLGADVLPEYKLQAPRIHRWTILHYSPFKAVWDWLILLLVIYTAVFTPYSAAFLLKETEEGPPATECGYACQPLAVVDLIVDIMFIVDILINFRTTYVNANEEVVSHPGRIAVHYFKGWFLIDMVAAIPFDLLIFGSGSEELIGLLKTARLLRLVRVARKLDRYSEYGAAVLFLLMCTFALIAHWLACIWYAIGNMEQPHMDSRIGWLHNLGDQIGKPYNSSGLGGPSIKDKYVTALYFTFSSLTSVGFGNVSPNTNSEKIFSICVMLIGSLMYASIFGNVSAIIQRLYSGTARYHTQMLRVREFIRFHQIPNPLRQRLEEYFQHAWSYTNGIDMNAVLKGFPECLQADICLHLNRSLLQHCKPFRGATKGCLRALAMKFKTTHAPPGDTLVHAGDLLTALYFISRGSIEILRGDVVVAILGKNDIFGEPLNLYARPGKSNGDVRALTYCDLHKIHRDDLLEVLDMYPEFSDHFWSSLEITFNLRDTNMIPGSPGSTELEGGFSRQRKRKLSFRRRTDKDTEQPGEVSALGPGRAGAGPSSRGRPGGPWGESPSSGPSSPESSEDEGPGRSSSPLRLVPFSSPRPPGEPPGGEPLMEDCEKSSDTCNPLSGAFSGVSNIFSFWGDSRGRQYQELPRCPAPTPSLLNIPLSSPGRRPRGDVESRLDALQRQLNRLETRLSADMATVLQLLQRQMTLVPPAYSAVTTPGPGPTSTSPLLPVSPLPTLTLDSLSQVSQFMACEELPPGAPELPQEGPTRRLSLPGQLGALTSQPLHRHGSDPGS

physchem = settings: pH 6.5
[13] = Selectivity ratio of IC50 for inhibition of PI3K/AKT/mTOR signaling pathway in human MCF7 cells to IC50 for inhibition of ATR in human HT-29 cells
HT-29 [14] = test: Antiproliferative activity against human HT-29 cells assessed as reduction in cell viability measured after 4 days by crystal violet staining based assay; assay type: functional; settings: HT-29, 96 h
Outline: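 Cells plated at 2000 (HT-29) or 3000 (LoVo) per point in DMEM/Ham's F12 with 2 mM L-glutamine and 10% FCS. After 24 h adherence, compounds were added at 0.001–10 μM (0.1% DMSO final) and incubated continuously for 4 d at 37 °C. Cells were glutaraldehyde-fixed, stained with crystal violet and read at 595 nm.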

LoVo = test: Antiproliferative activity against human LoVo cells assessed as reduction in cell viability measured after 4 days by crystal violet staining based assay; assay type: functional; settings: 96 h
HT-29 [15] = test: Antitumor activity against human HT-29 cells xenografted in po dosed mouse administered twice daily; assay type: functional, organism-based

Structure (SMILES)	IC50 [1] [µM]	IC50 [3] [µM]	IC50 (HT-29 [14]) [µM]	other results
CC(C)Oc1cc(N2CCO[C@@H](C)C2)nc2c(-c3ccn[nH]3)nccc12	1.97			
CC(C)Oc1cc(N2CCOCC2)nc2c(-c3cn[nH]c3)nccc12	3.69			
CS(=O)(=O)c1ccc(-c2cc(N3CCOCC3)nc3c(-c4cc[nH]n4)nccc23)cc1		0.38		chromatographic logD [2]: 2.1; Papp A→B at 2 h, 2 µM [4]: 102 nm/s; efflux ratio at 2 µM [5]: 2.1; CLH [6]: 0.64 L/h/kg; CLH [7]: 0.69 L/h/kg; clearance [8]: 1.5 L/h/kg; Vd [9]: 2 L/kg; half-life [10]: 55.8 min; bioavailability [11]: 14%; IC50 [12]: 5.8 µM; solubility at 24 h (physchem): < 1 µg/mL
CC(C)Oc1cc(N2CCOCC2)nc2cnccc12	> 20			
CS(=O)(=O)c1ccc(-c2cc(N3CCOCC3)nc3c(-c4ccn[nH]4)nccc23)cc1			0.704	Ratio IC50 [13]: 13; IC50 (LoVo): 0.315 µM; Activity (HT-29 [15]): Active
C[C@@H]1COCCN1c1cc(C2(S(C)(=O)=O)CC2)c2ccnc(-c3ccn[nH]3)c2n1	0.015	0.086	0.268	Ratio IC50 [13]: 71
CC(C)Oc1cc(N2C[C@@H]3C[C@H]2CO3)nc2c(-c3ccn[nH]3)nccc12	0.922			
CC(C)Oc1cc(N2CCOCC2)nc2c(-c3ccn[nH]3)cccc12	5.05			
CC(C)Oc1cc(N2C3CCC2COC3)nc2c(-c3ccn[nH]3)nccc12	0.31			
COC1(C)CN(c2cc(OC(C)C)c3ccnc(-c4ccn[nH]4)c3n2)C1	> 20			
CC(C)Oc1cc(N2CCOC3CC32)nc2c(-c3ccn[nH]3)nccc12 (stereo not given)	1.51			
COc1cccc(-c2nccc3c(OC(C)C)cc(N4CCOCC4)nc23)n1	13.2			
CC(C)Oc1cc(N2CCOC[C@H]2C)nc2c(-c3ccn[nH]3)nccc12		0.154	0.929	Ratio IC50 [13]: 25
CCC1COCCN1c1cc(OC(C)C)c2ccnc(-c3ccn[nH]3)c2n1 (stereo not given)	1.86			
Cc1nc(S(C)(=N)=O)ccc1-c1cc(N2CCOC[C@H]2C)nc2c(-c3ccn[nH]3)nccc12 (stereo not given in full)	0.01	0.266	0.323	Ratio IC50 [13]: 16
CC(C)Oc1cc(N2CCOCC2)nc2c(-c3ccc[nH]c3=O)nccc12	> 20			
C[C@@H]1COCCN1c1cc(N(C)c2ccc(F)cc2)c2ccnc(-c3ccn[nH]3)c2n1	0.009	0.07	0.381	Ratio IC50 [13]: 42
CC(C)Oc1cc(N2CCOCC2)nc2c(C(N)=O)nccc12	3.3			
CC(C)Oc1cc(N2CCOCC2)nc2c(-c3cccc(C(N)=O)c3)nccc12	17.2			
CC(C)Oc1cc(N2CCOCC2)nc2c(-c3ccnn3C)nccc12	12.5			
CCS(=O)(CC)=Nc1cc(N2CCOC[C@H]2C)nc2c(-c3ccn[nH]3)nccc12	0.022	0.03	0.168	Ratio IC50 [13]: 217
CC(C)Oc1cc(N2CCOCC2)nc2c(-c3cnc[nH]3)nccc12	3.4			
CC(C)Oc1cc(N2CCOCC2)nc2c(-c3ccc[nH]3)nccc12		> 3		

Structure (SMILES)	IC50 [1] [µM]	IC50 [3] [µM]	IC50 (HT-29 [14]) [µM]	other results
CC(C)Oc1cc(N2CCOCC2)nc2c(C3CCNC3)nccc12 (stereo not given)	> 20			
CC(C)Oc1cc(N2CCOCC2)nc2c(-c3cccnc3)nccc12	18.1			
CC(C)Oc1cc(N2C[C@H]3COC[C@H]3C2)nc2c(-c3ccn[nH]3)nccc12	9.44			
Cc1cn[nH]c1-c1nccc2c(OC(C)C)cc(N3CCOCC3)nc12	5.64			
Cc1cc(-c2nccc3c(OC(C)C)cc(N4CCOCC4)nc23)n[nH]1	12.7			
CCP(=O)(CC)c1cc(N2CCOC[C@H]2C)nc2c(-c3ccn[nH]3)nccc12		0.289	0.498	Ratio IC50 [13]: 61
CC(C)Oc1cc(N2CCOCC2C(F)(F)F)nc2c(-c3ccn[nH]3)nccc12 (stereo not given)	8.61			
C[C@@H]1COCCN1c1cc(-c2cccnc2F)c2ccnc(-c3ccn[nH]3)c2n1	0.008	0.044	0.175	Ratio IC50 [13]: 50
C[C@@H]1COCCN1c1cc(C(C)(O)C(C)(C)C)c2ccnc(-c3ccn[nH]3)c2n1 (stereo not given in full)			0.093	
C[C@@H]1COCCN1c1cc(C#Cc2cccnc2)c2ccnc(-c3ccn[nH]3)c2n1	0.022	0.227	0.405	Ratio IC50 [13]: 8
CC(C)Oc1cc(N2CCOCC2)nc2c(-c3nnn[nH]3)nccc12	> 20			
C[C@@H]1COCCN1c1cc(N2CCN(S(C)(=O)=O)CC2)c2ccnc(-c3ccn[nH]3)c2n1	0.005	0.059	0.233	Ratio IC50 [13]: 44
CC(C)Oc1cc(N2CCO[C@H](C)C2)nc2c(-c3ccn[nH]3)nccc12	1.5			
Cc1nccn1-c1cc(N2CCOC[C@H]2C)nc2c(-c3ccn[nH]3)nccc12	0.025	0.076	0.192	Ratio IC50 [13]: 263
CC(C)Oc1cc(N2CC(F)(F)OC(F)(F)C2)nc2c(-c3ccn[nH]3)nccc12	> 20			
C[C@@H]1COCCN1c1cc(-c2cnc3n2CCC3)c2ccnc(-c3ccn[nH]3)c2n1		0.082	0.125	Ratio IC50 [13]: 59
CC(C)Oc1cc(N2CCOCC2)nc2c(-c3cc4ccccc4[nH]3)nccc12	> 20			
CC(C)Oc1cc(N2CCOCC2)nc2c(-c3cccc(=O)[nH]3)nccc12	> 20			
CNC(=O)c1nccc2c(OC(C)C)cc(N3CCOCC3)nc12	> 20			
C[C@@H]1COCCN1c1cc(C2CCOCC2)c2ccnc(-c3ccn[nH]3)c2n1			0.292	
CC(C)Oc1cc(N2CCOCC2)nc2c(-c3ccn[nH]3)nccc12		0.424		Ratio IC50 [13]: 5
CC(C)Oc1cc(N2CCOCC2(C)C)nc2c(-c3ccn[nH]3)nccc12	> 20			
